Experimental data taken from article PMC3902791 (Molecular imaging and biology : MIB : the official …, 2012).
Where two headings read alike, the source gives them in different places.

Set-up: species or system human
How it was run: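 Organ time–activity curves came from whole-body scan VOI data. These were fitted mono-exponentially in five animals; in the sixth, with two scans, a linear fit to the log values was used. Time-integrated activity coefficients were scaled by the ratio of body-mass-normalised human to CT-derived macaque organ masses. Intestinal values were split in thirds across small intestine, ULI and LLI. Organ doses (mSv/MBq) were computed per animal with the OLINDA/EXM 1.1 adult male model.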

O=C(O)C[18F] [^18F-FACE, ^18F-fluoroacetate]
Organ dose to adult human model, Lungs (from animal 2, male): 0.010 mSv/MBq | Organ dose to adult human model, Muscle (from animal 2, male): 0.010 mSv/MBq | Organ dose to adult human model, Osteogenic cells (from animal 2, male): 0.014 mSv/MBq | Organ dose to adult human model, Pancreas (from animal 2, male): 0.014 mSv/MBq | Organ dose to adult human model, Red marrow (from animal 2, male): 0.011 mSv/MBq | Organ dose to adult human model, Skin (from animal 2, male): 0.007 mSv/MBq | Organ dose to adult human model, Small intestine (from animal 2, male): 0.045 mSv/MBq | Organ dose to adult human model, Spleen (from animal 2, male): 0.011 mSv/MBq | Organ dose to adult human model, Stomach wall (from animal 2, male): 0.013 mSv/MBq | Organ dose to adult human model, Testes (from animal 2, male): 0.009 mSv/MBq | Organ dose to adult human model, Thymus (from animal 2, male): 0.010 mSv/MBq | Organ dose to adult human model, Thyroid (from animal 2, male): 0.009 mSv/MBq | Organ dose to adult human model, ULI wall (upper large intestine) (from animal 2, male): 0.071 mSv/MBq | Organ dose to adult human model, Urinary bladder wall (from animal 2, male): 0.015 mSv/MBq | Dose to adult human model, Total body (from animal 3, male): 0.012 mSv/MBq | ED effective dose, adult human model (from animal 3, male): 0.028 mSv/MBq | EDE effective dose equivalent, adult human model (from animal 3, male): 0.030 mSv/MBq | Organ dose to adult human model, Adrenals (from animal 3, male): 0.013 mSv/MBq | Organ dose to adult human model, Brain (from animal 3, male): 0.009 mSv/MBq | Organ dose to adult human model, Breasts (from animal 3, male): 0.008 mSv/MBq | Organ dose to adult human model, Gallbladder wall (from animal 3, male): 0.017 mSv/MBq | Organ dose to adult human model, Heart wall (from animal 3, male): 0.020 mSv/MBq | Organ dose to adult human model, Kidneys (from animal 3, male): 0.034 mSv/MBq | Organ dose to adult human model, LLI wall (lower large intestine) (from animal 3, male): 0.120 mSv/MBq | Organ dose to adult human model, Liver (from animal 3, male): 0.014 mSv/MBq | Organ dose to adult human model, Lungs (from animal 3, male): 0.010 mSv/MBq | Organ dose to adult human model, Muscle (from animal 3, male): 0.011 mSv/MBq | Organ dose to adult human model, Osteogenic cells (from animal 3, male): 0.016 mSv/MBq | Organ dose to adult human model, Pancreas (from animal 3, male): 0.014 mSv/MBq | Organ dose to adult human model, Red marrow (from animal 3, male): 0.012 mSv/MBq | Organ dose to adult human model, Skin (from animal 3, male): 0.008 mSv/MBq | Organ dose to adult human model, Small intestine (from animal 3, male): 0.055 mSv/MBq | Organ dose to adult human model, Spleen (from animal 3, male): 0.012 mSv/MBq | Organ dose to adult human model, Stomach wall (from animal 3, male): 0.014 mSv/MBq | Organ dose to adult human model, Testes (from animal 3, male): 0.010 mSv/MBq | Organ dose to adult human model, Thymus (from animal 3, male): 0.010 mSv/MBq | Organ dose to adult human model, Thyroid (from animal 3, male): 0.010 mSv/MBq | Organ dose to adult human model, ULI wall (upper large intestine) (from animal 3, male): 0.088 mSv/MBq | Organ dose to adult human model, Urinary bladder wall (from animal 3, male): 0.017 mSv/MBq | Dose to adult human model, Total body (from animal 4, female): 0.008 mSv/MBq | ED effective dose, adult human model (from animal 4, female): 0.016 mSv/MBq | EDE effective dose equivalent, adult human model (from animal 4, female): 0.019 mSv/MBq | Organ dose to adult human model, Adrenals (from animal 4, female): 0.010 mSv/MBq | Organ dose to adult human model, Brain (from animal 4, female): 0.005 mSv/MBq | Organ dose to adult human model, Breasts (from animal 4, female): 0.005 mSv/MBq | Organ dose to adult human model, Gallbladder wall (from animal 4, female): 0.040 mSv/MBq | Organ dose to adult human model, Heart wall (from animal 4, female): 0.027 mSv/MBq | Organ dose to adult human model, Kidneys (from animal 4, female): 0.026 mSv/MBq | Organ dose to adult human model, LLI wall (lower large intestine) (from animal 4, female): 0.060 mSv/MBq | Organ dose to adult human model, Liver (from animal 4, female): 0.032 mSv/MBq | Organ dose to adult human model, Lungs (from animal 4, female): 0.007 mSv/MBq | Organ dose to adult human model, Muscle (from animal 4, female): 0.007 mSv/MBq | Organ dose to adult human model, Osteogenic cells (from animal 4, female): 0.010 mSv/MBq | Organ dose to adult human model, Ovaries (from animal 4, female): 0.013 mSv/MBq | Organ dose to adult human model, Pancreas (from animal 4, female): 0.010 mSv/MBq | Organ dose to adult human model, Red marrow (from animal 4, female): 0.007 mSv/MBq | Organ dose to adult human model, Skin (from animal 4, female): 0.005 mSv/MBq | Organ dose to adult human model, Small intestine (from animal 4, female): 0.029 mSv/MBq | Organ dose to adult human model, Spleen (from animal 4, female): 0.008 mSv/MBq | Organ dose to adult human model, Stomach wall (from animal 4, female): 0.009 mSv/MBq | Organ dose to adult human model, Thymus (from animal 4, female): 0.007 mSv/MBq | Organ dose to adult human model, Thyroid (from animal 4, female): 0.006 mSv/MBq | Organ dose to adult human model, ULI wall (upper large intestine) (from animal 4, female): 0.045 mSv/MBq | Organ dose to adult human model, Urinary bladder wall (from animal 4, female): 0.014 mSv/MBq | Organ dose to adult human model, Uterus (from animal 4, female): 0.011 mSv/MBq | Dose to adult human model, Total body (from animal 5, female): 0.010 mSv/MBq | ED effective dose, adult human model (from animal 5, female): 0.018 mSv/MBq | EDE effective dose equivalent, adult human model (from animal 5, female): 0.021 mSv/MBq | Organ dose to adult human model, Adrenals (from animal 5, female): 0.012 mSv/MBq | Organ dose to adult human model, Brain (from animal 5, female): 0.008 mSv/MBq | Organ dose to adult human model, Breasts (from animal 5, female): 0.008 mSv/MBq | Organ dose to adult human model, Gallbladder wall (from animal 5, female): 0.036 mSv/MBq | Organ dose to adult human model, Heart wall (from animal 5, female): 0.015 mSv/MBq | Organ dose to adult human model, Kidneys (from animal 5, female): 0.042 mSv/MBq | Organ dose to adult human model, LLI wall (lower large intestine) (from animal 5, female): 0.062 mSv/MBq | Organ dose to adult human model, Liver (from animal 5, female): 0.015 mSv/MBq | Organ dose to adult human model, Lungs (from animal 5, female): 0.009 mSv/MBq | Organ dose to adult human model, Muscle (from animal 5, female): 0.010 mSv/MBq | Organ dose to adult human model, Osteogenic cells (from animal 5, female): 0.014 mSv/MBq | Organ dose to adult human model, Ovaries (from animal 5, female): 0.017 mSv/MBq | Organ dose to adult human model, Pancreas (from animal 5, female): 0.013 mSv/MBq | Organ dose to adult human model, Red marrow (from animal 5, female): 0.010 mSv/MBq | Organ dose to adult human model, Skin (from animal 5, female): 0.007 mSv/MBq | Organ dose to adult human model, Small intestine (from animal 5, female): 0.031 mSv/MBq | Organ dose to adult human model, Spleen (from animal 5, female): 0.011 mSv/MBq | Organ dose to adult human model, Stomach wall (from animal 5, female): 0.012 mSv/MBq | Organ dose to adult human model, Thymus (from animal 5, female): 0.009 mSv/MBq | Organ dose to adult human model, Thyroid (from animal 5, female): 0.009 mSv/MBq | Organ dose to adult human model, ULI wall (upper large intestine) (from animal 5, female): 0.047 mSv/MBq | Organ dose to adult human model, Urinary bladder wall (from animal 5, female): 0.017 mSv/MBq | Organ dose to adult human model, Uterus (from animal 5, female): 0.014 mSv/MBq | Dose to adult human model, Total body (from animal 6, female): 0.012 mSv/MBq | ED effective dose, adult human model (from animal 6, female): 0.018 mSv/MBq | EDE effective dose equivalent, adult human model (from animal 6, female): 0.019 mSv/MBq | Organ dose to adult human model, Adrenals (from animal 6, female): 0.013 mSv/MBq | Organ dose to adult human model, Brain (from animal 6, female): 0.010 mSv/MBq | Organ dose to adult human model, Breasts (from animal 6, female): 0.009 mSv/MBq | Organ dose to adult human model, Gallbladder wall (from animal 6, female): 0.016 mSv/MBq | Organ dose to adult human model, Heart wall (from animal 6, female): 0.017 mSv/MBq | Organ dose to adult human model, Kidneys (from animal 6, female): 0.026 mSv/MBq | Organ dose to adult human model, LLI wall (lower large intestine) (from animal 6, female): 0.052 mSv/MBq | Organ dose to adult human model, Liver (from animal 6, female): 0.017 mSv/MBq | Organ dose to adult human model, Lungs (from animal 6, female): 0.011 mSv/MBq | Organ dose to adult human model, Muscle (from animal 6, female): 0.011 mSv/MBq | Organ dose to adult human model, Osteogenic cells (from animal 6, female): 0.017 mSv/MBq | Organ dose to adult human model, Ovaries (from animal 6, female): 0.018 mSv/MBq | Organ dose to adult human model, Pancreas (from animal 6, female): 0.014 mSv/MBq | Organ dose to adult human model, Red marrow (from animal 6, female): 0.011 mSv/MBq | Organ dose to adult human model, Skin (from animal 6, female): 0.009 mSv/MBq | Organ dose to adult human model, Small intestine (from animal 6, female): 0.029 mSv/MBq | Organ dose to adult human model, Spleen (from animal 6, female): 0.013 mSv/MBq | Organ dose to adult human model, Stomach wall (from animal 6, female): 0.013 mSv/MBq | Organ dose to adult human model, Thymus (from animal 6, female): 0.011 mSv/MBq | Organ dose to adult human model, Thyroid (from animal 6, female): 0.011 mSv/MBq | Organ dose to adult human model, ULI wall (upper large intestine) (from animal 6, female): 0.040 mSv/MBq | Organ dose to adult human model, Urinary bladder wall (from animal 6, female): 0.021 mSv/MBq | Organ dose to adult human model, Uterus (from animal 6, female): 0.016 mSv/MBq
